Reference: ChEMBL document CHEMBL1154616, “Synthesis and antitumor activity studies of some new fused 1,2,4-triazole derivatives carrying 2,4-dichloro-5-fluorophenyl moiety” (Eur J Med Chem, 2009)

What was measured:
Type in all cases: functional
Malme-3M = assay: Anticancer activity against human MALME-3M cells after 48 hrs by sulforhodamine B assay
Outline: (§1)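 Full 60-cell-line panel, compounds tested over a five-log dose range. Cells are preincubated on microtiter plates, the agent is added, and cultures run 48 h. The end point is sulphorhodamine B protein staining. GI50 is taken as the concentration giving 50% growth inhibition relative to untreated control cells.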

MOLT-4 = assay: Anticancer activity against human MOLT4 cells after 48 hrs by sulforhodamine B assay; conditions: MOLT-4, 48 h; outline: as §1
IGROV-1 = assay: Anticancer activity against human IGROV1 cells after 48 hrs by sulforhodamine B assay; conditions: IGROV-1, 48 h; outline: as §1
TK-10 = assay: Anticancer activity against human TK10 cells after 48 hrs by sulforhodamine B assay; conditions: TK-10, 48 h
Outline: (§2)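 Cells from the 60-line full panel are preincubated on microtiter plates, then treated across a five-log dose range for 48 h. Growth is read with the protein-binding dye sulforhodamine B. GI50 is the concentration giving 50% growth inhibition relative to untreated control cells.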

[1] = Anticancer activity against human […] cells after 48 hrs by sulforhodamine B assay; outline: as §1
MCF7 [2] = assay: Anticancer activity against human MCF7 cells after 48 hrs by sulforhodamine B assay; conditions: MCF7, 48 h; outline: as §1
T47D = assay: Anticancer activity against human T47D cells after 48 hrs by sulforhodamine B assay; outline: as §2
SK-MEL-28 = assay: Anticancer activity against human SK-MEL-28 cells after 48 hrs by sulforhodamine B assay; conditions: SK-MEL-28, 48 h; outline: as §1
RXF 393 = assay: Anticancer activity against human RXF393 cells after 48 hrs by sulforhodamine B assay; conditions: RXF 393, 48 h; outline: as §1
NCI-H226 = assay: Anticancer activity against human NCI-H226 cells after 48 hrs by sulforhodamine B assay; conditions: NCI-H226, 48 h; outline: as §1
SF-539 = assay: Anticancer activity against human SF539 cells after 48 hrs by sulforhodamine B assay; conditions: SF-539, 48 h; outline: as §1
HCT-15 = assay: Anticancer activity against human HCT15 cells after 48 hrs by sulforhodamine B assay; conditions: HCT-15, 48 h; outline: as §1
UO-31 = assay: Anticancer activity against human UO31 cells after 48 hrs by sulforhodamine B assay; conditions: UO-31, 48 h; outline: as §2
NCI-H460 [3] = assay: Anticancer activity against human NCI-H460 cells assessed as cell growth at 100 uM after 48 hrs by sulforhodamine B assay relative to control; conditions: NCI-H460, 48 h, read-out: Activity
Outline: (§3)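 Three-cell-line prescreen (NCI-H460 lung, MCF7 breast, SF 268 CNS), each preincubated on microtiter plates. The agent is added at a single concentration and cultures are incubated 48 h. Growth is read by sulphorhodamine B protein staining and reported as percent growth of treated versus untreated control cells; negative values indicate cell kill.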

UACC-62 = assay: Anticancer activity against human UACC62 cells after 48 hrs by sulforhodamine B assay; conditions: UACC-62, 48 h; outline: as §2
KM12 = assay: Anticancer activity against human KM12 cells after 48 hrs by sulforhodamine B assay; conditions: KM12, 48 h; outline: as §1
786-0 = assay: Anticancer activity against human 786-0 cells after 48 hrs by sulforhodamine B assay; conditions: 786-0, 48 h; outline: as §1
HOP-62 = assay: Anticancer activity against human HOP62 cells after 48 hrs by sulforhodamine B assay; conditions: HOP-62, 48 h; outline: as §1
NCI-H322M = assay: Anticancer activity against human NCI-H322M cells after 48 hrs by sulforhodamine B assay; outline: as §1
SK-OV-3 = assay: Anticancer activity against human SKOV3 cells after 48 hrs by sulforhodamine B assay; conditions: SK-OV-3, 48 h; outline: as §1
SF-295 = assay: Anticancer activity against human SF295 cells after 48 hrs by sulforhodamine B assay; conditions: SF-295, 48 h; outline: as §1
NCI/ADR-RES = assay: Anticancer activity against human NCI/ADR-RES cells after 48 hrs by sulforhodamine B assay; outline: as §1
CCRF-CEM = assay: Anticancer activity against human CCRF-CEM cells after 48 hrs by sulforhodamine B assay; outline: as §1
HCC 2998 = assay: Anticancer activity against human HCC2998 cells after 48 hrs by sulforhodamine B assay; conditions: HCC 2998, 48 h; outline: as §1
DU-145 = assay: Anticancer activity against human DU145 cells after 48 hrs by sulforhodamine B assay; conditions: DU-145, 48 h; outline: as §1
OVCAR-8 = assay: Anticancer activity against human OVCAR8 cells after 48 hrs by sulforhodamine B assay; conditions: OVCAR-8, 48 h; outline: as §1
NCI-H522 = assay: Anticancer activity against human NCI-H522 cells after 48 hrs by sulforhodamine B assay; conditions: NCI-H522, 48 h; outline: as §1
A549 = assay: Anticancer activity against human A549 cells after 48 hrs by sulforhodamine B assay; conditions: A549, 48 h; outline: as §1
HL-60(TB) = assay: Anticancer activity against human HL-60(TB) cells after 48 hrs by sulforhodamine B assay; conditions: HL-60, 48 h
Outline: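 Run within the full 60-cell-line panel across a five-log dose range. GI50 was taken as the concentration causing 50% growth inhibition relative to untreated control cells.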

COLO 205 = assay: Anticancer activity against human COLO205 cells after 48 hrs by sulforhodamine B assay; conditions: COLO 205, 48 h; outline: as §1
SF-268 [4] = assay: Anticancer activity against human SF268 cells after 48 hrs by sulforhodamine B assay; conditions: SF-268, 48 h; outline: as §1
SR = assay: Anticancer activity against human SR cells after 48 hrs by sulforhodamine B assay; outline: as §2
SNB-75 = assay: Anticancer activity against human SNB75 cells after 48 hrs by sulforhodamine B assay; conditions: SNB-75, 48 h; outline: as §2
LOX IMVI = assay: Anticancer activity against human LOXIMVI cells after 48 hrs by sulforhodamine B assay; outline: as §1
ACHN = assay: Anticancer activity against human ACHN cells after 48 hrs by sulforhodamine B assay; outline: as §1
EKVX = assay: Anticancer activity against human EKVX cells after 48 hrs by sulforhodamine B assay; outline: as §1
PC-3 = assay: Anticancer activity against human PC3 cells after 48 hrs by sulforhodamine B assay; conditions: PC-3, 48 h; outline: as §1
MDA-MB-231 = assay: Anticancer activity against human MDA-MB-231 cells after 48 hrs by sulforhodamine B assay; conditions: MDA-MB-231, 48 h; outline: as §1
UACC-257 = assay: Anticancer activity against human UACC257 cells after 48 hrs by sulforhodamine B assay; conditions: UACC-257, 48 h; outline: as §2
NCI-H23 = assay: Anticancer activity against human NCI-H23 cells after 48 hrs by sulforhodamine B assay; conditions: NCI-H23, 48 h; outline: as §1
HOP-92 = assay: Anticancer activity against human HOP92 cells after 48 hrs by sulforhodamine B assay; conditions: HOP-92, 48 h; outline: as §1
U-251 = assay: Anticancer activity against human U251 cells after 48 hrs by sulforhodamine B assay; conditions: U-251, 48 h; outline: as §2
NCI-H460 [5] = assay: Anticancer activity against human NCI-H460 cells after 48 hrs by sulforhodamine B assay; conditions: NCI-H460, 48 h; outline: as §1
K562 = assay: Anticancer activity against human K562 cells after 48 hrs by sulforhodamine B assay; conditions: K562, 48 h; outline: as §1
SN12C = assay: Anticancer activity against human SN12C cells after 48 hrs by sulforhodamine B assay; outline: as §1
MDA-MB-435 = assay: Anticancer activity against human MDA-MB-435 cells after 48 hrs by sulforhodamine B assay; conditions: MDA-MB-435, 48 h; outline: as §1
MCF7 [6] = assay: Anticancer activity against human MCF7 cells assessed as cell growth at 100 uM after 48 hrs by sulforhodamine B assay relative to control; conditions: MCF7, 48 h, read-out: Activity; outline: as §3
M14 = assay: Anticancer activity against human M14 cells after 48 hrs by sulforhodamine B assay; conditions: M14, 48 h; outline: as §1
SW-620 = assay: Anticancer activity against human SW620 cells after 48 hrs by sulforhodamine B assay; conditions: SW-620, 48 h; outline: as §2
HCT-116 = assay: Anticancer activity against human HCT116 cells after 48 hrs by sulforhodamine B assay; conditions: HCT-116, 48 h; outline: as §1
SF-268 [7] = assay: Anticancer activity against human SF268 cells assessed as cell growth at 100 uM after 48 hrs by sulforhodamine B assay relative to control; conditions: SF-268, 48 h, read-out: Activity; outline: as §3
OVCAR-5 = assay: Anticancer activity against human OVCAR5 cells after 48 hrs by sulforhodamine B assay; conditions: OVCAR-5, 48 h; outline: as §1
SNB-19 = assay: Anticancer activity against human SNB19 cells after 48 hrs by sulforhodamine B assay; conditions: SNB-19, 48 h; outline: as §1
CAKI-1 = assay: Anticancer activity against human Caki1 cells after 48 hrs by sulforhodamine B assay; conditions: CAKI-1, 48 h; outline: as §1
OVCAR-3 = assay: Anticancer activity against human OVCAR-3 cells after 48 hrs by sulforhodamine B assay; conditions: OVCAR-3, 48 h; outline: as §1
HT-29 = assay: Anticancer activity against human HT-29 cells after 48 hrs by sulforhodamine B assay; conditions: HT-29, 48 h; outline: as §1
[8] = Anticancer activity against human Hs 578T cells after 48 hrs by sulforhodamine B assay; outline: as §1
OVCAR-4 = assay: Anticancer activity against human OVCAR4 cells after 48 hrs by sulforhodamine B assay; conditions: OVCAR-4, 48 h; outline: as §1

Fc1cc(-c2nnc3n2N=C(c2ccc(Cl)cc2Cl)CS3)c(Cl)cc1Cl
GI50 (Malme-3M): 26.6 µM | GI50 (MOLT-4): 75.1 µM | GI50 (IGROV-1): 50.4 µM | GI50 (TK-10): 77.3 µM | GI50 [1]: 25.3 µM | GI50 (MCF7 [2]): 31.3 µM | GI50 (T47D): 17.7 µM | GI50 (SK-MEL-28): 40.2 µM | GI50 (RXF 393): 51 µM | GI50 (NCI-H226): 36.5 µM | GI50 (SF-539): 39.2 µM | GI50 (HCT-15): 38.3 µM | GI50 (UO-31): 60.2 µM | growth at 100 µM (NCI-H460 [3]): 32% | GI50 (UACC-62): 24.9 µM | GI50 (KM12): 41.9 µM | GI50 (786-0): 47.1 µM | GI50 (HOP-62): 44.2 µM | GI50 (NCI-H322M): 76.4 µM | GI50 (SK-OV-3): 48 µM | GI50 (SF-295): 36.4 µM | GI50 (NCI/ADR-RES): 30.8 µM | GI50 (CCRF-CEM): 27.6 µM | GI50 (HCC 2998): 35 µM | GI50 (DU-145): 49.5 µM | GI50 (OVCAR-8): 57.3 µM | GI50 (NCI-H522): 50.8 µM | GI50 (A549): 58 µM | GI50 (HL-60(TB)): > 100 µM | GI50 (COLO 205): 32.9 µM | GI50 (SF-268 [4]): 36.6 µM | GI50 (SR): > 100 µM | GI50 (SNB-75): > 100 µM | GI50 (LOX IMVI): 34.3 µM | GI50 (ACHN): 66.6 µM | GI50 (EKVX): 58.5 µM | GI50 (PC-3): 39.2 µM | GI50 (MDA-MB-231): 33.7 µM | GI50 (UACC-257): 86 µM | GI50 (NCI-H23): 82.5 µM | GI50 (HOP-92): 54.2 µM | GI50 (U-251): 56.2 µM | GI50 (NCI-H460 [5]): 37.3 µM | GI50 (K562): 47.5 µM | GI50 (SN12C): 56.4 µM | GI50 (MDA-MB-435): 24.4 µM | growth at 100 µM (MCF7 [6]): 69% | GI50 (M14): 37.5 µM | GI50 (SW-620): 36.8 µM | GI50 (HCT-116): 25.4 µM | growth at 100 µM (SF-268 [7]): 76% | GI50 (OVCAR-5): > 100 µM | GI50 (SNB-19): 25.4 µM | GI50 (CAKI-1): 35.9 µM | GI50 (OVCAR-3): 22.8 µM | GI50 (HT-29): 40.5 µM | GI50 [8]: 33.6 µM | GI50 (OVCAR-4): > 100 µM
